Publication PMC4475676 (Biochemistry, 2015)

What was measured:
peptide substrate [1] = experiment: ZZ-exchange NMR catalytic efficiency; assay type: biochemical
How it was run: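 ZZ-exchange NMR used 1 mM 15N-labeled peptide with unlabeled enzyme, 20 μM at 0–20 °C or 1 μM at 30–45 °C. kex_eff came from time-dependent cross-peak build-up, with fit errors from a single experiment. Catalytic-Arg mutants used 100 μM protein at 30 °C with a 0.768 s mixing time. For these, the cis-peak to cross-peak intensity ratio stood in for turnover.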

peptide substrate [2] = experiment: NMR titration binding affinity
How it was run: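 500 μM 15N-labeled wild-type or mutant protein titrated with 0, 0.1, 0.2, 0.5, 1 and 2 mM peptide. 15N HSQC recorded at 900 MHz. Shift changes of perturbed peaks were fit individually to a quadratic single-site binding equation. Peaks fitting with r² > 0.99 (fast exchange) were then fit globally for one KD per protein. Protein and peptide were in 50 mM Na2HPO4, 1 mM DTT, 1 mM EDTA, pH 6.5.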

[3] = denatures entirely; cited from earlier work
GeoCyp = settings: cited from earlier work
CypA = settings: cited from earlier work

CypA^A103R: CypA swap mutant, Ala 103 to Arg
effect of swap mutation on catalytic efficiency (peptide substrate [1]; relative to wild type, ZZ-exchange, 20 μM protein): less
effect of swap mutation on peptide binding (peptide substrate [2]; relative to wild type, NMR titration): strengthened

CypA^R55A: CypA with mutation of the catalytic arginine Arg 55 to alanine
catalysis after mutation of catalytic arginine (peptide substrate [1]; 100 μM protein, 1 mM peptide, 30 °C): nearly, but not entirely, ablates catalysis

CypA^WT: prototypical human cyclophilin A, mesophilic peptidyl-prolyl isomerase
turnover at 45 °C compared between CypA and GeoCyp (peptide substrate [1]; 45 °C, 1 μM protein, 1 mM peptide): comparable rate
Tm / denaturation temperature [3]: 51 °C
temperature dependence of binding affinity for the peptide (peptide substrate [2]): highly temperature-dependent

GSFGPDLRAGD [peptide substrate]
isomerization of G-P peptide bond by GeoCyp (GeoCyp): readily isomerized
isomerization of G-P peptide bond by CypA (CypA): readily isomerized
